The results in this text go back to ChEMBL document CHEMBL4814043, “Optimization of a urea-containing series of nicotinamide phosphoribosyltransferase (NAMPT) activators” (Bioorg Med Chem Lett, 2021).

In data set [1] the target is T1, Nicotinamide phosphoribosyltransferase (Homo sapiens, UniProt P43490). Briefly: Activation of human NAMPT.
Target sequence in this assay (P43490 whole entry): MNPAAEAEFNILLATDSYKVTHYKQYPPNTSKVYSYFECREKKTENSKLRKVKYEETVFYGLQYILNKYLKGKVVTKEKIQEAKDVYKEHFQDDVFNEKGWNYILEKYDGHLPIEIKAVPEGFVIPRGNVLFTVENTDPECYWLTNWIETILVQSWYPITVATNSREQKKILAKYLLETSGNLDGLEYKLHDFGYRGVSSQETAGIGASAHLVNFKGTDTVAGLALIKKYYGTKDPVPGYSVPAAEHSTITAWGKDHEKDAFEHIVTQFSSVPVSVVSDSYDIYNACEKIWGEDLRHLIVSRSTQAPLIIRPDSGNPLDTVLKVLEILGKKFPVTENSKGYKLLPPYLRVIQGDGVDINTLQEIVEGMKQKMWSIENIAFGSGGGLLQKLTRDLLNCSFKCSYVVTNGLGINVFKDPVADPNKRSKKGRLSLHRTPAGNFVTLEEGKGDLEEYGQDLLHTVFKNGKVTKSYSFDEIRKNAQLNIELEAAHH
The nature of data set [2]: Plasma clearance in mouse at 1 mg/kg, iv. It is filed as ADME, organism-based.
Data set [3] is described as follows: AUC in mouse at 10 mg/kg, po. It is filed as ADME, organism-based. The arrangement: dose 10 mg/kg. The following applies: in vivo.
A short description of data set [4]: Cmax in mouse at 10 mg/kg, po. Type of data set: ADME, organism-based. On the set-up: route oral, dose 10 mg/kg. The following applies: in vivo.
Data set [5] in a line: Half life in mouse at 10 mg/kg, po. Particulars: in vivo. Type of data set: ADME, organism-based.
Data set [6] is described as follows: Volume of distribution in mouse at 1 mg/kg, iv. It is filed as ADME, organism-based. Particulars: in vivo.
Data set [7] in a line: Oral bioavailability in mouse at 10 mg/kg. It is filed as ADME, organism-based. The following applies: in vivo.
A short description of data set [8]: Permeability of compound at pH 5 by PAMPA assay. Type of data set: ADME. Particulars: read-out: permeability. A general note: In PAMPA a lipid-coated filter parts donor from acceptor wells.
In another data set the target is CYP2D6 (Homo sapiens, UniProt P10635). Description: Inhibition of CYP2D6 (unknown origin) at 10 uM measured after 10 mins. Type of data set: ADME. In outline:
(§1)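 Each CYP isoform (1A2, 2C9, 2D6, 3A4) reacted with compound at 10 µM for 10 min; value reported as percent inhibition.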

Data set [9] concerns the target T1, Nicotinamide phosphoribosyltransferase. Briefly: Activation of NAMPT in human A549 cells assessed as increase in NAD+ level at 10 uM incubated for 4 hrs by LC-MS/MS analysis. It is filed as cell-based. The following applies: filed as activator. In outline:
(§2)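 A549 cells exposed to 10 µM compound or DMSO vehicle for 4 hr, then harvested; NMN and NAD+ quantified by LC-MS/MS and normalized to cell protein; significance vs. vehicle control by P value.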
Target sequence in this assay (P43490 whole entry, looked up): as the sequence (P43490 whole entry) above

Data set [10] can be described thus: Solubility of compound at pH 6.8. It is filed as physicochemical. The following applies: buffer.
A short description of data set [11]: Metabolic stability in mouse liver microsomes assessed as parent compound remaining at 1 uM measured after 30 mins. Type of data set: ADME, Microsome. Particulars: read-out: Stabilty. A digest of the protocol: (§3)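 Compound at 1 µM incubated with human or mouse microsomes for 30 min; read-out is percent parent remaining.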
For another data set, the target named is CYP3A4 (Homo sapiens, UniProt P08684). Description: Inhibition of CYP3A4 (unknown origin) at 10 uM measured after 10 mins. Type of data set: ADME. In outline:
as §1

Data set [12] is described as follows: 1-Octanol/PBS buffer distribution coefficient, log D of the compound at pH 7.4. Type of data set: physicochemical. In outline: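 Partitioning measured between 1-octanol and phosphate-buffered saline at pH 7.4.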
The target of another data set is CYP2C9 (Homo sapiens, UniProt P11712). Briefly: Inhibition of CYP2C9 (unknown origin) at 10 uM measured after 10 mins. Type of data set: ADME. A digest of the protocol: as §1
Chain of CYP2C9 (P11712 whole entry): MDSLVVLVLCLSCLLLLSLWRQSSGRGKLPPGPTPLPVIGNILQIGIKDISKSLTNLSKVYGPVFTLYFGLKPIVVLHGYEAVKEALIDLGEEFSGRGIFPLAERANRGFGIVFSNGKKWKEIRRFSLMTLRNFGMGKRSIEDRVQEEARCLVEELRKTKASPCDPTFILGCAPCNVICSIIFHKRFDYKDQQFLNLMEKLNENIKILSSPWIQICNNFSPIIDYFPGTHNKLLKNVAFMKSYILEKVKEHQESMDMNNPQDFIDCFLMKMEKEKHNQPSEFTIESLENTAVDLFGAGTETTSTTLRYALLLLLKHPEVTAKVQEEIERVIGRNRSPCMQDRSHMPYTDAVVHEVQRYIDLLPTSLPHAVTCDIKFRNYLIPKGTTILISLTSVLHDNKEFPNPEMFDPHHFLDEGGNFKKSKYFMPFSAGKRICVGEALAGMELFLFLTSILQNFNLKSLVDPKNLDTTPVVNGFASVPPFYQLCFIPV
Data set [13] in a line: Permeability of compound at pH 7.4 by PAMPA assay. It is filed as ADME. Particulars: read-out: permeability.
The target of data set [14] is T1, Nicotinamide phosphoribosyltransferase. Briefly: Activation of NAMPT in human A549 cells assessed as increase in NMN level at 10 uM incubated for 4 hrs by LC-MS/MS analysis. Type of data set: cell-based. The following applies: filed as activator. In outline:
as §2
Target sequence in this assay (P43490 whole entry, looked up): as the sequence (P43490 whole entry) above

A further data set deals with T2, CYP1A2 (Homo sapiens, UniProt P05177).
T2 sequence (P05177 whole entry): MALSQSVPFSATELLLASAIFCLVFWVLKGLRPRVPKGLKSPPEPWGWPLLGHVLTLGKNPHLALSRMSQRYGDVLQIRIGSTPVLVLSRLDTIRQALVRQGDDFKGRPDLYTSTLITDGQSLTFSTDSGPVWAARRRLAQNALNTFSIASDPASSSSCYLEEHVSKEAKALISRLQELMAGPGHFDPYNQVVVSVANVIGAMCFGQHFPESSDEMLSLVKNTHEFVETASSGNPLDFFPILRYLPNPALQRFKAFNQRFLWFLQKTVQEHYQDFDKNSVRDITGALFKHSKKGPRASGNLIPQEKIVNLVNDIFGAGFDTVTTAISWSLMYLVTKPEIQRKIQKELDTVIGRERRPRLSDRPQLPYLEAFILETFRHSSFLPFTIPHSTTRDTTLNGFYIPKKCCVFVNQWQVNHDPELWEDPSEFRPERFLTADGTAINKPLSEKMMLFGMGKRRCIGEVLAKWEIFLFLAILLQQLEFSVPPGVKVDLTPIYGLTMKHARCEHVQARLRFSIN
Description: Inhibition of CYP1A2 (unknown origin) at 10 uM measured after 10 mins. It is filed as ADME. A digest of the protocol: as §1

Data set [15] is described as follows: Metabolic stability in human liver microsomes assessed as parent compound remaining at 1 uM measured after 30 mins. It is filed as ADME, Microsome. Particulars: read-out: Stabilty. In outline: as §3
Data set [16] is described as follows: Solubility of compound at pH 1.2. Particulars: buffer. Type of data set: physicochemical.

pEC50: −log10 of the molar value. ≈ marks a conversion by molar mass, not a printed value. Calls of active or inactive are those of the source. No cut-off for these calls is given here.

One may read the pEC50 as the negative decadic logarithm of the EC50, by convention in mol/L. A lower pEC50 goes with a large EC50. Broadly, the clearance is the volume of plasma or blood freed of the substance per unit of time. Higher therefore signals a high capacity for elimination. The term AUC denotes concentration integrated over time. Low values mean low exposure, high ones high exposure. A word on the Cmax: it is the peak of the concentration-time curve. What is called half-life is how long it takes for the measured level to halve. What is called Vd is the apparent volume that relates the amount in the body to the concentration in plasma or blood. High values mean extensive tissue distribution, low ones confinement near the circulation. One may read the bioavailability as the share of a dose that reaches the circulation, judged against a reference dose that is usually intravenous. Low values mean poor availability, high ones good availability. Usually inhibition stands for how much of the control response was suppressed. Read a low inhibition as a weak effect. For orientation: solubility means how much of the substance goes into solution per volume. One may read the logD as the decadic logarithm of the distribution of all forms, ionised or not, between an organic phase and buffer at a given pH.

Chain of CYP2D6 (P10635 whole entry, canonical isoform): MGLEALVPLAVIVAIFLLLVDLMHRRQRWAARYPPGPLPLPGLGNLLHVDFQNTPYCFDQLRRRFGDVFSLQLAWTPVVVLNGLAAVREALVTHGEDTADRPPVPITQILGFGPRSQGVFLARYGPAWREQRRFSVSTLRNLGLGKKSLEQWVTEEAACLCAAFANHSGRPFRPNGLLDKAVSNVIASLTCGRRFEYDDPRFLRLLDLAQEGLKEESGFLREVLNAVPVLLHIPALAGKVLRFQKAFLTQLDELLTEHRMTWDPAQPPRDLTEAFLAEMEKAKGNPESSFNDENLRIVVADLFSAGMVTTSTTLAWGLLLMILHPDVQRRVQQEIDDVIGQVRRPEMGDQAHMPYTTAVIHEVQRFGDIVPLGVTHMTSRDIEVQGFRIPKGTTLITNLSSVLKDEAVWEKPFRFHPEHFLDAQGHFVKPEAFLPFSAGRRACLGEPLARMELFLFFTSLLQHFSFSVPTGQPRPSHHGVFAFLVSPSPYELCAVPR
Chain of CYP3A4 (P08684 whole entry): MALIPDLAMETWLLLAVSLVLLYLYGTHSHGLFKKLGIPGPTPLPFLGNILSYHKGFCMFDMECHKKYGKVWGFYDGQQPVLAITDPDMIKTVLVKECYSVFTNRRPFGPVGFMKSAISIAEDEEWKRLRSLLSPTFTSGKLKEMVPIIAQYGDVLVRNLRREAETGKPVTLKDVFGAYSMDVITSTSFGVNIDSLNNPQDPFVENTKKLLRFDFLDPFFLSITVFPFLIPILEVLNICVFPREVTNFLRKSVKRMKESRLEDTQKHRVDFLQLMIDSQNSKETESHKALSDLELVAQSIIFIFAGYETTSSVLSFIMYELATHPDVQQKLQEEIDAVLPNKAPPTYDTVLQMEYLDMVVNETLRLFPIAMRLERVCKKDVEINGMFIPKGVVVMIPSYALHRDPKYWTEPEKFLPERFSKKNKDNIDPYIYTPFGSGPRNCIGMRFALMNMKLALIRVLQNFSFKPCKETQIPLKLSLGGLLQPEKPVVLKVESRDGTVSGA

`CCOC(=O)c1ccc(NC(=O)NCc2cc[nH]n2)cc1`: the pEC50 in [1] is 4.16.

Regarding `O=C(NCc1ccncc1)Nc1ccc(S(=O)(=O)NCc2ccccc2)cc1`, in [1], the pEC50 is 6.99.

`O=C(NCc1ccncc1)Nc1ccc(S(=O)(=O)c2ccc(Cl)cc2)cc1`: in data set [1], the pEC50 is 6.90.

With `CCOC(=O)c1ccc(NC(=S)NCc2ccncc2)cc1`, in data set [1], the pEC50 is 5.01. This pEC50 lies 1.89 log units lower than the previous one.

On to `CCOC(=O)c1ccc(NC(=O)OCc2ccncc2)cc1`, for which the pEC50 in [1] was 4.97.

In turn, `CCOC(=O)c1ccc(NC(=O)NCc2ccncn2)cc1` gave a pEC50 in data set [1] of 4.87.

`O=C(NCc1ccncc1)Nc1ccc(S(=O)(=O)N2CC3CCC(C2)O3)cc1`: the pEC50 in data set [1] is 6.55.

Turning to `O=C(NCc1ccncc1)Nc1ccc(S(=O)(=O)N2CCc3ccccc3C2)cc1`, the clearance in data set [2] stood at 20 mL/min/kg. In [3], this molecule showed an AUC of 4270 ng·h/mL. This molecule had a Cmax in [4] of 7860 ng/mL. The molecule also had a half-life in data set [5] of 1 h. The Vd in data set [6] worked out at 0.6 L/kg. The same molecule returned a bioavailability in data set [7] of 47%. Moreover, in data set [1], the pEC50 is 6.85.

On to `CCOC(=O)c1ccc(NC(=O)NCc2ccccc2)cc1`, for which, in data set [1], the pEC50 is 5.86.

With `O=C(NCc1ccncc1)Nc1ccc(S(=O)(=O)c2ccccc2)cc1`, the pEC50 in data set [1] is 7.07.

In [1], `CCOC(=O)c1ccc(NC(=O)N(C)Cc2ccncc2)cc1` showed a pEC50 of less than 4.00.

Molecule `CN(C)S(=O)(=O)c1ccc(NC(=O)NCc2ccncc2)cc1` showed a pEC50 in data set [1] of 5.51.

As for `O=C(NCc1cnco1)Nc1ccc(S(=O)(=O)c2ccccc2)cc1`, the pEC50 in data set [1] was 7.11. This pEC50 is 1.60 log units higher than that of the molecule before.

Regarding `CN(C1CCCC1)S(=O)(=O)c1ccc(NC(=O)NCc2ccncc2)cc1`, in data set [1], the pEC50 was 6.91.

For `CNS(=O)(=O)c1ccc(NC(=O)NCc2ccncc2)cc1`, in data set [1], the pEC50 is 5.49.

In data set [2], `O=C(NCc1cnco1)Nc1ccc(S(=O)(=O)c2cccc(OC(F)(F)F)c2)cc1` came in with a clearance of 4 mL/min/kg. For the same molecule, in data set [3], the AUC was found to be 45200 ng·h/mL. Moreover, the Cmax in [4] stood at 15300 ng/mL. In [5], this molecule had a half-life of 2.3 h. In addition, the Vd in [6] stood at 0.58 L/kg. In [7], this molecule had a bioavailability of more than 100%.

Regarding `O=C(NCc1ccncc1)Nc1ccc(S(=O)(=O)Nc2ccccc2)cc1`, the pEC50 in data set [1] is 6.39.

Turning to `CN(Cc1ccccc1)S(=O)(=O)c1ccc(NC(=O)NCc2ccncc2)cc1`, the clearance in data set [2] is 43 mL/min/kg. The molecule also displayed an AUC in data set [3] of 4510 ng·h/mL. In data set [4], this molecule showed a Cmax of 4950 ng/mL. In [5], this molecule had a half-life of 0.6 h. The Vd in [6] came out at 1.37 L/kg. In addition, the bioavailability in data set [7] was more than 100%.

`CCOC(=O)c1ccc(NC(=O)NCc2c[nH]nn2)cc1`: the pEC50 in data set [1] was 5.11.

In data set [1], `CCOC(=O)c1ccc(NC(=O)CCc2ccncc2)cc1` gave a pEC50 of 4.80. Against the preceding molecule, the pEC50 is 0.31 log units lower.

`O=C(NCc1cn[nH]c1)Nc1ccc(S(=O)(=O)c2ccccc2)cc1` returned a clearance in data set [2] of 8 mL/min/kg. The molecule also gave an AUC in data set [3] of 9340 ng·h/mL. The molecule also returned a Cmax in [4] of 2230 ng/mL. For the same molecule, in [5], the half-life is 2.5 h. For the same molecule, the Vd in [6] turned out to be 1.12 L/kg. The bioavailability in [7] was 45%. This molecule also had a negative-log EC50 (pEC50) in data set [1] of 7.55.

With `CCOC(=O)c1ccc(N/C(=N\C#N)NCc2ccncc2)cc1`, the pEC50 in data set [1] is 4.38.

Regarding `CCOC(=O)c1ccc(NC(=O)NCc2cocn2)cc1`, the pEC50 in data set [1] was 4.56.

In turn, `CCOC(=O)c1ccc(NC(=O)NC(C)c2ccncc2)cc1` (stereo not given) showed a pEC50 in data set [1] of 5.64.

Consider `CCOC(=O)c1ccc(CC(=O)NCc2ccncc2)cc1`, for which the pEC50 in data set [1] was less than 4.00.

In data set [1], `CCOC(=O)c1ccc(NC(=O)NCc2cn[nH]c2)cc1` gave a pEC50 of 5.73.

`CCOC(=O)c1ccc(NC(=O)NCc2ccnnc2)cc1` gave a pEC50 in [1] of less than 4.00.

The molecule `CCOC(=O)c1ccc(N(C)C(=O)NCc2ccncc2)cc1` gave a pEC50 in [1] of less than 4.00.

Take `O=C(NCc1cn[nH]c1)Nc1ccc(S(=O)(=O)c2ccc(Cl)cc2)cc1`: the values for the Papp in data set [8] and in [13] were less than 0.01 ×10⁻⁶ cm/s and 0.04 ×10⁻⁶ cm/s, respectively. In addition, the clearance in data set [2] was 3 mL/min/kg. Besides, the inhibition at 10 min, 10 µM against CYP2D6 worked out at 95%; at CYP3A4 it was 0%; against CYP2C9, 96%; against CYP1A2, 65%. Moreover, the AUC in data set [3] turned out to be 54500 ng·h/mL. The result in [9] and in [14] was Active. Further, the solubility in [10] is 8.5 µg/mL (≈ 21.7 µM); in data set [16], 110 µg/mL (≈ 281 µM). Moreover, the remaining at 0.5 h, 1 µM in [11] was determined as 18%; in data set [15] it was 87%. The molecule further registered a Cmax in data set [4] of 9550 ng/mL. This molecule gave a half-life in data set [5] of 3.2 h. For the same molecule, in data set [6], the Vd is 0.61 L/kg. The logD in data set [12] came out at 3.1. The molecule further displayed a bioavailability in data set [7] of 80%. Moreover, in data set [1], the pEC50 is 7.64.
